# Laboratory results reported in ChEMBL document CHEMBL1148384, “Design and synthesis of peptidomimetic protein farnesyltransferase inhibitors as anti-Trypanosoma brucei agents” (J Med Chem, 2004).
# Tests used:
# [1] = tested on: Trypanosoma brucei rhodesiense; assay: Dose required to inhibit growth of Trypanosoma brucei rhodesiense; 14->60 uM; format: functional; details: read-out: ED50 (the source's name)
# Method in brief: (§1)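 Bloodstream-form trypomastigotes of strain STIB 900 were grown in HMI-18 with nonessential amino acids, glucose and 15% heat-inactivated FCS at 37 °C, 5% CO2. Compounds were given as serial dilutions, in triplicate, from 1 × 10^4 cells/well. Cultures ran 72 h before Alamar Blue read-out, and ED50 was fitted.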
# [2] = tested on: NIH3T3; assay: Effective dose against murine 3T3 fibroblasts cells; format: functional; details: Mus musculus, read-out: ED50 (the source's name)
# Method in brief: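 Murine 3T3 fibroblasts were grown in RPMI 1640 with 10% FBS and held 72 h with compound at 37 °C, 5% CO2.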
# [3] = tested on: Protein farnesyltransferase (Trypanosoma brucei); assay: Inhibition of Trypanosoma brucei protein farnesyltransferase at 50 nM (82-87%)
# [4] = tested on: Trypanosoma brucei brucei; assay: Effective dose required to inhibit the growth of Trypanosoma brucei; format: functional; details: read-out: ED50 (the source's name)
# Method in brief: (§2)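 Bloodstream-form strain 427 was grown in HMI-9 with 10% FBS at 37 °C, 5% CO2. Cells were seeded at 1 × 10^4 trypomastigotes/well in triplicate, with serial dilutions from 20 mM DMSO stocks. Growth was read with Alamar Blue at 48 h, pentamidine served as positive control, and ED50 was fitted from the curves.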
# [5] = tested on: protein farnesyltransferase (Trypanosoma brucei); assay: Inhibition of against Trypanosoma brucei protein farnesyltransferase at 50 nM concentration
# [6] = tested on: NIH3T3; assay: Dose required against murine 3T3 fibroblasts cells; 1-10 uM; format: functional; details: Mus musculus, read-out: ED50 (the source's name)
# [7] = tested on: Trypanosoma brucei rhodesiense; assay: Effective dose required to inhibit the growth of Trypanosoma brucei rhodesiense; format: functional; details: read-out: ED50 (the source's name); method in brief: as §1
# [8] = tested on: Trypanosoma brucei brucei; assay: Dose required to inhibit growth of Trypanosoma brucei; 1-10 uM; format: functional; details: read-out: ED50 (the source's name); method in brief: as §2
# [9] = tested on: protein farnesyltransferase (Trypanosoma brucei); assay: Inhibition of Trypanosoma brucei protein farnesyltransferase at 50 nM concentration (65-74%)
# [10] = tested on: protein farnesyltransferase (Trypanosoma brucei); assay: Inhibition of Trypanosoma brucei protein farnesyltransferase at 50 nM (29-41%)
# [11] = tested on: Trypanosoma brucei brucei; assay: Dose required to inhibit growth of Trypanosoma brucei; 1-5 uM; format: functional; details: read-out: ED50; method in brief: as §2
# [12] = tested on: Trypanosoma brucei rhodesiense; assay: Dose required to inhibit growth of Trypanosoma brucei rhodesiense; 0.38-0.92 uM; format: functional; details: read-out: ED50; method in brief: as §1
# [13] = tested on: protein farnesyltransferase (Trypanosoma brucei); assay: Inhibition of Trypanosoma brucei protein farnesyltransferase at 50 nM (0-17%)
# [14] = biological target: protein farnesyltransferase (Trypanosoma brucei); assay: Inhibition of Trypanosoma brucei protein farnesyltransferase
# [15] = biological target: Protein farnesyltransferase (Homo sapiens, UniProt P49354+P49356); assay: Inhibition of mammalian protein farnesyltransferase; format: protein-complex assay
# [16] = tested on: NIH3T3; assay: Dose required to block Ras farnesylation in mouse 3T3 fibroblasts; format: functional; details: read-out: ED50 (the source's name)
# [17] = biological target: protein farnesyltransferase (Trypanosoma brucei); assay: Inhibition of Trypanosoma brucei protein farnesyltransferase at 50 nM
Compound,EC50 [2] [µM],EC50 [4] [µM],inhibition [5] [%],EC50 [7] [nM],also measured
CSCC[C@H](NC(=O)c1ccc(NCc2cncn2Cc2ccc(C)cc2)cc1-c1ccccc1)C(=O)O,> 10,> 10,–,–,EC50 [1]: > 60 µM; inhibition [3]: ≤ 87%
CSCC[C@H](NC(=O)c1ccc(NCc2cncn2Cc2ccc([N+](=O)[O-])cc2)cc1-c1ccccc1)C(=O)O,> 10,> 10,–,–,EC50 [1]: > 60 µM; inhibition [3]: 87%
CSCC[C@H](NC(=O)c1ccc(CNCc2c[nH]cn2)cc1-c1ccccc1C)C(=O)OC1CCCCC1,–,0.03,4.5,18,EC50 [6]: > 10 µM
COC(=O)[C@H](CCSC)NC(=O)c1ccc(NCc2cncn2Cc2ccccc2C#N)cc1-c1ccccc1,> 10,–,0,–,EC50 [8]: ≤ 10 µM
N#Cc1ccc(Cn2cncc2CNc2ccc(C(=O)NCC3CCCCC3)c(-c3ccccc3)c2)cc1,> 10,–,18.6,3200,EC50 [8]: > 10 µM
CSCC[C@H](NC(=O)c1ccc(NCc2cncn2Cc2cccc(C)c2)cc1-c1ccccc1)C(=O)O,> 10,> 10,–,> 60000,inhibition [9]: ≤ 74%
CSCC[C@H](NC(=O)c1ccc(NCc2cncn2Cc2ccccc2C#N)cc1-c1ccccc1)C(=O)O,> 10,> 10,–,> 60000,inhibition [10]: ≤ 41%
C=COC(=O)[C@H](CCSC)NC(=O)c1ccc(CNCc2c[nH]cn2)cc1-c1ccccc1C,–,0.01,4.9,9,EC50 [6]: > 10 µM
COC(=O)[C@H](CCSC)NC(=O)c1ccc(NCc2cncn2Cc2cccc(Cl)c2)cc1-c1ccccc1,> 10,–,–,–,EC50 [11]: ≤ 5 µM; EC50 [12]: ≤ 920 nM; inhibition [13]: ≤ 17%
COC(=O)[C@H](CCSC)NC(=O)c1ccc(NCc2cncn2Cc2ccccc2Cl)cc1-c1ccccc1,> 10,–,0,–,EC50 [8]: ≤ 10 µM
CSCC[C@H](NC(=O)c1ccc(NC(=O)Cc2cncn2C)cc1-c1ccccc1C)C(=O)O,> 25,> 25,83.2,> 60000,IC50 [14]: 6.6 nM
CSCC[C@H](NC(=O)c1ccc(CNCc2c[nH]cn2)cc1-c1ccccc1C)C(=O)O,> 25,1,96.1,200,IC50 [15]: 0.86 nM; IC50 [14]: 1.8 nM; EC50 [16]: 20 nM
CSCC[C@H](NC(=O)c1ccc(NCc2cncn2Cc2ccc(C#N)cc2)cc1-c1ccccc1)C(=O)O,> 10,> 10,–,> 60000,inhibition [3]: ≤ 87%
COC(=O)[C@H](CCSC)NC(=O)c1ccc(NCc2cncn2Cc2cccc(C#N)c2)cc1-c1ccccc1,> 10,–,–,–,EC50 [11]: ≤ 5 µM; EC50 [12]: ≤ 920 nM; inhibition [13]: ≤ 17%
CCCCC(CC)OC(=O)[C@H](CCSC)NC(=O)c1ccc(CNCc2c[nH]cn2)cc1-c1ccccc1C (stereo partly specified),–,0.02,15.2,20,EC50 [6]: > 10 µM
CSCC[C@H](NC(=O)c1ccc(NCc2cncn2Cc2ccc(Cl)cc2)cc1-c1ccccc1)C(=O)O,> 10,> 10,–,–,EC50 [1]: > 60 µM; inhibition [3]: ≤ 87%
CSCC[C@H](NC(=O)c1ccc(NCc2cncn2Cc2cccc(C#N)c2)cc1-c1ccccc1)C(=O)O,> 10,> 10,–,> 60000,inhibition [9]: ≤ 74%
CSCC[C@H](NC(=O)c1ccc(NCc2cncn2Cc2cccc(Cl)c2)cc1-c1ccccc1)C(=O)O,> 10,> 10,–,> 60000,inhibition [9]: ≤ 74%
COC(=O)[C@H](CCSC)NC(=O)c1ccc(NC[C@@H](N)CS)cc1-c1ccccc1,> 25,0.7,–,–,IC50 [14]: 40 nM
CSCC[C@H](NC(=O)c1ccc(NCc2cncn2Cc2ccccc2Cl)cc1-c1ccccc1)C(=O)O,> 10,> 10,–,> 60000,inhibition [10]: ≤ 41%
CSCC[C@H](NC(=O)c1ccc(CNCc2c[nH]cn2)cc1-c1ccccc1C)C(=O)OCc1ccccc1,–,0.02,41.7,–,EC50 [6]: > 10 µM
CSCC[C@H](NC(=O)c1ccc(CN(Cc2c[nH]cn2)Cc2c[nH]cn2)cc1-c1ccccc1C)C(=O)O,> 10,–,–,900,EC50 [8]: > 10 µM
CSCC[C@H](NC(=O)c1ccc(NCc2cncn2Cc2ccccc2C)cc1-c1ccccc1)C(=O)O,> 10,> 10,–,> 60000,inhibition [10]: ≤ 41%
CSCC[C@H](NC(=O)c1ccc(NCc2cncn2Cc2ccc(-c3ccccc3)cc2)cc1-c1ccccc1)C(=O)O,–,> 10,85.6,–,IC50 [17]: 8 nM; EC50 [1]: > 60 µM
COC(=O)[C@H](CCSC)NC(=O)c1ccc(NCc2cncn2Cc2cccc(C)c2)cc1-c1ccccc1,> 10,–,–,–,EC50 [11]: ≤ 5 µM; EC50 [12]: ≤ 920 nM; inhibition [13]: ≤ 17%
COC(=O)[C@H](CCSC)NC(=O)c1ccc(NCc2cncn2Cc2cccc([N+](=O)[O-])c2)cc1-c1ccccc1,> 10,–,–,–,EC50 [11]: ≤ 5 µM; EC50 [12]: ≤ 920 nM; inhibition [13]: ≤ 17%
COC(=O)[C@H](CCSC)NC(=O)c1ccc(NCc2cncn2Cc2ccccc2C)cc1-c1ccccc1,> 10,–,0,–,EC50 [8]: ≤ 10 µM
